In ChEMBL document CHEMBL1123543, “3,7-Diazabicyclane: a new narcotic analgesic” (J Med Chem, 1986):
Calls of active or inactive are those of the source.

Legend:
[1] = molecular target: Opioid receptor (Rattus norvegicus, UniProt P33533+P34975+P33535); assay: Concentration required to inhibit opiate receptor using radioligand [3H]- Etorphine; format: protein assay
[2] = test system: Mus musculus; assay: Effective dose for analgetic activity on subcutaneous administration in mice using Writhing test; Inactive at 460 uM/kg; format: functional, organism-based
Method in brief: (§1)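 Mouse acetic acid writhing assay. Compounds were given as methanesulfonic acid salts, dissolved in deionized water and injected subcutaneously. ED50 values and 95% confidence limits were calculated by the Litchfield–Wilcoxon method.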

[3] = test system: Rattus norvegicus; assay: Effective dose for analgetic activity on intracerebroventricular administration in rats using tail flick test; Inactive at 780 nM; format: functional, organism-based
Method in brief: (§2)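 Rats had cannulae stereotaxically implanted in the lateral ventricle (AP 0.0, L 2.0 from bregma, 3.5 mm below dura) and recovered for 2 weeks. Methanesulfonate salts in artificial rat CSF were injected icv at 10 μL over 30 s, with doses given as total amount. CSF alone served as control. After 0.5 h of acclimation in restraint, the tail was immersed 5 cm in 55 °C water at 5, 10, 15 and 20 min. Withdrawal latency was timed with a 30 s cutoff, averaging three observations. ED50 and 95% confidence limits were derived by Litchfield–Wilcoxon.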

[4] = test system: Rattus norvegicus; assay: Effective dose for analgetic activity on intracerebroventricular administration in rats using tail flick test; format: functional; method in brief: as §2
[5] = test system: Mus musculus; assay: Effective dose for analgetic activity on subcutaneous administration in mice using Writhing test; format: functional; settings: sc; method in brief: as §1
[6] = test system: Rattus norvegicus; assay: Effective dose for analgetic activity on intracerebroventricular administration in rats using tail flick test; Inactive; format: functional, organism-based; method in brief: as §2
[7] = test system: Mus musculus; assay: Effective dose for analgetic activity on subcutaneous administration in mice using Writhing test; Inactive; format: functional, organism-based; method in brief: as §1

CCC(=O)OC(c1ccccc1)C1C2CN(C)CC1CN(C)C2 (stereo not drawn)
IC50 [1]: 7600 nM
ED50 [2]: inactive
ED50 [3]: inactive

CN1CC[C@]23c4c5ccc(O)c4O[C@H]2[C@@H](O)C=C[C@H]3[C@H]1C5 [MORPHINE]
ED50 [4]: 23 nM
ED50 [5]: 3 µmol/kg

COC(c1cccc(O)c1)C1C2CN(C)CC1CN(C)C2 (stereo not drawn)
IC50 [1]: 2300 nM
ED50 [5]: 0.56 µmol/kg

CCC(=O)OC(c1cccc(O)c1)C1C2CN(C)CC1CN(C)C2 (stereo not drawn)
IC50 [1]: 530 nM
ED50 [4]: 25 nM
ED50 [5]: 0.85 µmol/kg

COC(c1ccccc1)C1C2CN(C)CC1CN(C)C2 (stereo not drawn)
IC50 [1]: 7200 nM
ED50 [6]: inactive
ED50 [7]: inactive
